Measured values published in PMC2606940 (The Journal of General Physiology, 2009).
Changes are numbered by the printed parent chain. Like-named read-outs stand apart in the source and are kept apart here.

Columns and labels:
[1] = biological target: T1, CLC-0 E166C/E127Q/K519E mutant (Torpedo marmorata, UniProt P21564, C212S/E127Q/E166C/K519E); assay type: cell-based; settings: read-out: Apparent affinity (K1/2)
T1 sequence (P21564 1-805 E127Q/E166C/C212S/K519E): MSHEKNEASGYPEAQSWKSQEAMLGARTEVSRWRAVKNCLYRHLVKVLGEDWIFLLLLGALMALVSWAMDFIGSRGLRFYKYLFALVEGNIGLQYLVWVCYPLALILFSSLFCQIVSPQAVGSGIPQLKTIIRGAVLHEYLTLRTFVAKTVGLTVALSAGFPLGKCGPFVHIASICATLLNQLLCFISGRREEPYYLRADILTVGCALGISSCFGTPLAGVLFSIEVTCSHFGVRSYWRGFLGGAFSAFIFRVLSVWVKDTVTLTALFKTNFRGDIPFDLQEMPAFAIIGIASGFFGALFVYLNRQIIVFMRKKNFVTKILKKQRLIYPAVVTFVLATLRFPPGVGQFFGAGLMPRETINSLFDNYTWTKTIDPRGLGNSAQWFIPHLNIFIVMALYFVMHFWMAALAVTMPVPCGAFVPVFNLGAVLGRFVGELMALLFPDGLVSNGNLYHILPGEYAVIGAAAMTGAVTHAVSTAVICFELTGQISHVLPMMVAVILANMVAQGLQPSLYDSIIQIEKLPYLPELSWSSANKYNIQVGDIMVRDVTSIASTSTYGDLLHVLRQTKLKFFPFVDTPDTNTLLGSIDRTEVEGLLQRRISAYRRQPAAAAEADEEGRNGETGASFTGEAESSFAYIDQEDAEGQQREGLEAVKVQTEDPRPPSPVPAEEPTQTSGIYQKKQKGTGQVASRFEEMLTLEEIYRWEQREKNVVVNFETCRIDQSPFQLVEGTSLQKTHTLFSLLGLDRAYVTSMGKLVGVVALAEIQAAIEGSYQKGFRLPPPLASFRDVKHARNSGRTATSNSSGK
Procedure, shortened: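 CLC-0 mutants in the C212S background were transfected into HEK293 cells with lipofectamine and recorded 1–3 d later as excised inside-out patches. Both sides held 130 mM NaCl, 5 mM MgCl2, 10 mM HEPES and 1 mM EGTA, pH 7.4. CPA was perfused continuously onto the cytoplasmic face. Steady-state current over the last 10 ms was normalized to bracketing blocker-free controls and fitted to a Langmuir function for K1/2. Values are mean ± SEM of ~4–6 patches.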

CLC-0 E166A mutant = biological target: T2, CLC-0 E166A mutant (Torpedo marmorata, UniProt P21564, C212S/E166A); settings: ref Traverso et al., 2003; cited from earlier work
T2 sequence (P21564 1-805 E166A/C212S): T1 sequence (P21564 1-805 E127Q/E166C/C212S/K519E) with Q127E, C166A, E519K

CLC-0 E166Q mutant = biological target: T3, CLC-0 E166Q mutant (Torpedo marmorata, UniProt P21564, C212S/E166Q); assay: Single-channel recordings, channels expressed in Xenopus oocytes; assay type: cell-based; settings: 0.1 mM CPA; −100 mV
T3 sequence (P21564 1-805 E166Q/C212S): T1 sequence (P21564 1-805 E127Q/E166C/C212S/K519E) with Q127E, C166Q, E519K
Procedure, shortened: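 Single channels were expressed in Xenopus oocytes from cRNA made from a pBluescript construct. Currents were recorded at −100 mV with cytoplasmic CPA at 100 μM, filtered at 200 Hz (four-pole Bessel) and digitized at 1 kHz. Average dwell time of nonconducting events was analysed from the single-channel traces.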

For `O=C(O)COc1ccc(Cl)cc1` [CPA, p-chlorophenoxy acetate], the IC50 ([1]; −40 mV) was 586 ± 52 µM, the IC50 ([1]; −60 mV) was 327 ± 24 µM and the IC50 ([1]; −80 mV) was 198 ± 14 µM. It also gave an IC50 ([1]; −100 mV) of 123 ± 9 µM, an IC50 ([1]; −120 mV) of 87 ± 6 µM and an IC50 ([1]; −140 mV) of 62 ± 5 µM. For the same molecule, the IC50 ([1]; −160 mV) was 44 ± 5 µM, the “CPA-blocking affinity of E166A relative to wild-type channel (higher)” value (CLC-0 E166A mutant) was > 100 fold and the “long blocked state in single-channel trace” value (CLC-0 E166Q mutant) was “absent”.
